NR2E3 ag-1 = inhibitors of NR2E3-RetCOR corepressor binding, primary screen, NR2E3 agonist project, biochemical, TR-FRET, GST-NR2E3, biotin-RetCOR | Photoreceptor-specific nuclear receptor (Homo sapiens), Q9Y5X4 | 1536-well | inhibition of corepressor binding, % at 4.78 µM | 0.12% of 320,000 active | AID 2300, 2010;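 active = percent inhibition above the cutoff of mean plus 3 SD of all tested compounds, set per screening campaign, cut at about 20% in these data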;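 note: 0% = DMSO wells and 100% = biotin wells as full block of FRET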
Target sequence (Q9Y5X4 whole entry, looked up): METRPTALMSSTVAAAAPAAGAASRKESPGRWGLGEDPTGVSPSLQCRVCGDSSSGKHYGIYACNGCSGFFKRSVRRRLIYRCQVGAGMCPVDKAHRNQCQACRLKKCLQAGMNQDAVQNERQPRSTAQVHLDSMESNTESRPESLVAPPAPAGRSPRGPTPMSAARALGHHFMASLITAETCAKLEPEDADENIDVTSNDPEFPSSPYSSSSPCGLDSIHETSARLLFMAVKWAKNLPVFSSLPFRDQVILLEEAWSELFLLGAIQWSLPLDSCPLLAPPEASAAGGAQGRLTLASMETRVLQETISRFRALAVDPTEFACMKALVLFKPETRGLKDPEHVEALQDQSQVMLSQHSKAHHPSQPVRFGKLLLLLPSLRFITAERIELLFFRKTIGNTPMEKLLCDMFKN
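System: GST-tagged NR2E3 plus biotinylated RetCOR corepressor; Buffer or medium: pH 7.5 Tris-based buffer; Probe or stimulus: RetCOR corepressor, biotinylated, 7 nM; Doses: compound at 4.8 µM, single dose; Schedule: 5 h incubation at 4 °C; Technique: time-resolved FRET; Evaluation: percent inhibition of TR-FRET ratio; Replication: one well per compound, singlicate testing.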
NR2E3 ag-2 = NR2E3 agonists in two-hybrid cells, primary screen, cell-based, luminescence, CHO-S, Gal4-NCOR/VP16-NR2E3 | Photoreceptor-specific nuclear receptor (Homo sapiens), Q9Y5X4 | 0.35% of 360,000 active | inhibition of corepressor binding, % at 3.98 µM | luciferase;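 active = inhibition above the mean of all tested compounds plus 3 SD, cut at about 70% in these data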;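 note: 0% = DMSO with NR2E3 transfected cells and 100% = cells lacking NR2E3 construct; higher means lower luciferase signal from less NR2E3 corepressor binding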
PG9 binder = binders of HIV-1 gp120 antibody PG9, primary screen, biochemical, TR-FRET. HIV-1 gp120 / PG9 antibody interaction. TR-FRET gp120-PG9 antibody binding. inhibition, % at 6.7 µM. 0.43% of 360,000 active; in the data active = inhibition above about 8.5%
Rev-erbA mod = modulators of Rev-erb alpha DNA binding, primary screen, biochemical, FITC-DNA, fluorescence polarization, uHTS; Nuclear receptor subfamily 1 group D member 1 (Homo sapiens), P20393; Rev-erbα–FITC-DNA binding, 90 min; activity, % at 10 µM; 0.79% of 370,000 active; AID 1259318, 2017;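 active = activity above about 14%, limit read from the data; passing the limit was not always enough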;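 note: 0% = DMSO wells with 35 nM protein and 100% = DMSO wells with 750 nM protein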
Rev-erbA confirm = modulators of Rev-erb alpha DNA binding, confirmation, biochemical, FITC-DNA, fluorescence polarization, single point; shares compounds with Rev-erbA mod; 90 min; activation, % at 25 µM; 61% of 3,000 active;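 active = activation at or above a set limit, or at least 3 SD above the negative control mean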;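 note: 0% = 35 nM protein with DMSO and 100% = 750 nM protein high control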
RORg counter = modulation of RORgamma DNA binding, dose response, counter-screen for Rev-erb alpha modulator project, biochemical, fluorescence polarization, FITC-DNA; shares compounds with Rev-erbA mod; IC50, µM; purified RORgamma protein-FITC-DNA binding; 8% of 910 active; AID 1259320, 2017;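 active = Compounds whose fitted half-maximal concentration for disrupting protein-DNA binding is below 10 micromolar; the record names Rev-erb in its text, so the target is in doubt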
Numbers without * were called inactive; i = inactive; x = no result given. Only some compounds are listed: those with a hit (about 1.4% of all), similar ones and a draw of the others.

SMILES | NR2E3 ag-1 | NR2E3 ag-2 | PG9 binder | Rev-erbA mod | Rev-erbA confirm | others
CCOc1cc(N(CC)CC)ccc1/C=C(/C#N)c1nc2ccccc2[nH]1 | 0 | 7 | -2 | 73* | 58* | RORg counter=>40
CCCCCCSc1ccc(-c2nc3ccc(Cl)cn3c2NC2CCCCC2)cc1 | x | -13 | 1 | 23* | 22*
Cc1c(Cl)cc(C(C)C)c(O)c1CN1CCOCC1 | x | 14 | 1 | 42* | 43* | RORg counter=>40
COc1ccccc1CNC(=O)C1(C)CCCCN1C (centres undefined) | x | 0 | -2 | -8 | x
Cc1ccc(CS(=O)(=O)CCC(=O)NCCC2=CCCCC2)cc1 | -2 | 6 | 0 | 6 | x
NC(=O)c1ncn([C@@H]2O[C@H](CNC(=O)[C@@H](N)Cc3cccnc3)[C@@H](O)[C@H]2O)n1 | x | -6 | 2 | -4 | x
FC(F)(F)c1cc(-c2cccs2)nc2cc(-c3ccccc3)nn12 | 1 | 3 | 6 | 33* | 14
O=[N+]([O-])c1cc(F)c2cccnc2c1O | 3 | 29 | -3 | 1 | x
Nc1ccc2cc3ccc(N)cc3nc2c1 | x | x | x | 28* | 27* | RORg counter=>40
Cc1cc2c(s1)c1cnn(Cc3ccc(F)cc3F)c(=O)c1n2C | x | x | x | 18 | x
COc1ccc2nc(NC(=O)C(NS(=O)(=O)c3cccc4nsnc34)C(C)C)sc2c1 (centres undefined) | 5 | 12 | 0 | 31* | 18*
O=C(COc1ccc(Cl)cc1Cl)Nc1cccc(-c2ccc(N3CCOCC3)nn2)c1 | x | -36 | 2 | 22* | 14*
CN1CCN(NC(=O)Nc2cc(Cl)cc(Cl)c2)CC1 | x | -4 | -1 | -2 | x
COc1cccc(CNC(=O)COC(=O)c2cc(Br)c(Br)s2)c1 | 6 | 1 | 1 | 21* | 18*
COC(=O)c1ccc(Cn2ccc3ccc(-c4ccc5ccn(C(=O)c6ccc(C)cc6)c5c4)cc32)cc1 | x | x | x | 50* | 62* | RORg counter=1.4*
CCOc1ccc(C(=O)Nc2ccc(N3CCN(C(C)=O)CC3)cc2)cc1[N+](=O)[O-] | 1 | -15 | -4 | 0 | x
Cc1ccn2c(NC3CCCCC3)c(-c3ccc(SC4CCCCC4)cc3)nc2c1 | x | 5 | 4 | 33* | 15*
Brc1ccsc1-c1csc(-c2ccncc2)n1 | 10 | -39 | 4 | 10 | x
CCOC(=O)N1CCN(S(=O)(=O)c2ccc(C(=O)Nc3nc4ccc(F)cc4s3)cc2)CC1 | -1 | -10 | 0 | x | x
CC(=O)CSc1ncnc2sc3c(c12)CCC3 | 1 | -4 | -2 | -6 | x
O=C(CSc1nc2ccccc2nc1N1CCCC1)N1CCN(C(c2ccccc2)c2ccccc2)CC1 | x | x | x | -8 | x
CCCCCCCCCCCCCCCC[n+]1cccc2ccccc21 | 0 | 24 | 1 | 7 | x
COc1ccc(/C=C/C(=O)NC(=S)Nc2ccc(S(=O)(=O)Nc3nccnc3OC)cc2)cc1 | -3 | -43 | -2 | -2 | x
CCCCNc1c(-c2ccc(SC3CCCCC3)c(OC)c2)nc2ccc(Cl)cn12 | 2 | -17 | -2 | 20* | 9
N#C/C(=C/C1=C(N2CCOCC2)C(=C/c2ccccc2)/CC1)C(=O)Nc1ccccc1F | x | -41 | -2 | 19* | 18*
C=CCn1c(SCCN2C(=O)c3ccccc3C2=O)nc2scc(-c3ccc(F)cc3)c2c1=O | x | -27 | 1 | 21* | 14
CCc1ccc(-c2cc(C(=O)NN3CCOCC3)c3ccccc3n2)s1 | 2 | -20 | 1 | 8 | x
COc1ccc2nc(-c3ccccc3)cc(C(=O)OCC(=O)NC3CC3)c2c1 | x | 8 | 0 | 18* | 2
COCCNC(=O)c1c[nH]c2ccc(S(=O)(=O)N3CCc4ccccc43)cc2c1=O | -1 | -11 | 0 | -1 | x

Source: PubChem BioAssay (several laboratories)
